ChEMBL document CHEMBL1121883, “1-(Naphthylalkyl)-1H-imidazole derivatives, a new class of anticonvulsant agents” (J Med Chem, 1981)
“And” between values parts separate entries of the source, which are not always exact repeats. Equal values may be shown once.

Assays:
[1] = system: Mus musculus; assay: Dose of compound causing a neurological deficit in 50% of mice after ip administration; 71-111; assay type: functional
Method in brief: (§1)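 Traction test in male Hilltop ICR-derived mice (19-30 g, groups of 8-10) just before electroshock, 15 min after ip or 30 min after oral dosing. Mice placed on a 16-gauge, 65-cm copper wire 40 cm above the table; deficit scored as failure to stay on for 10 s. ND50 with 95% limits by Litchfield-Wilcoxon.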

[2] = system: Mus musculus; assay: Compound was evaluated for anticonvulsant activity by maximal electroshock assay(MES) in mice after ip administration; 18-28; assay type: functional
Method in brief: (§2)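 Male Hilltop ICR-derived mice (19-30 g), groups of 8-10, dosed ip with compound or aqueous vehicle. After 15 min pretreatment, a transcorneal 60-Hz, 50 mA shock was given for 0.2 s. Just before the shock, each mouse was tested on a horizontal wire (10 s). Quantal data were analysed by Litchfield-Wilcoxon to give ED50 with 95% confidence limits.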

[3] = system: Mus musculus; assay: Protective index is defined as ND50 (i.p.) divided by MES ED50(i.p.); assay type: functional
Method in brief: (§3)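 Ratio of ND50 from the wire traction test to MES ED50, both measured by the same route (ip or oral) in the same animals. Quantal dose-response data for each were evaluated by Litchfield-Wilcoxon.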

[4] = system: Mus musculus; assay: Dose of compound causing a neurological deficit in 50% of mice after ip administration; 71-93; assay type: functional; method in brief: as §1
[5] = system: Mus musculus; assay: Compound was evaluated for anticonvulsant activity by maximal electroshock assay(MES) in mice after ip administration; 38-55; assay type: functional; method in brief: as §2
[6] = system: Mus musculus; assay: Dose causing a neurological deficit in 50% of mice after ip administration.; assay type: functional; method in brief: as §1
[7] = system: Mus musculus; assay: Compound was evaluated for anticonvulsant activity by maximal electroshock assay(MES) in mice after ip administration; 20-42; assay type: functional; method in brief: as §2
[8] = (§4) Lethal dose was measured in mice after ip administration.; assay type: toxicity, organism-based; conditions: mouse, in vivo
Method in brief: (§5)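 Male Simonsen ICR-derived mice (16-24 g), groups of three, given compound ip in increasing doses within a behavioral screen. Deaths counted on day 5, and LD50 estimated from 5-day survival. Quantal data analysed by the Litchfield-Wilcoxon method.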

[9] = system: Mus musculus; assay: Compound was evaluated for anticonvulsant activity by maximal electroshock assay(MES) in mice after po administration.; assay type: functional
Method in brief: (§6)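 Male Hilltop ICR-derived mice (19-30 g), groups of 8-10, given compound or aqueous vehicle orally. The transcorneal 60-Hz shock (50 mA, 0.2 s) followed a 30 min pretreatment and a wire-hang neurological check (10 s). ED50 and 95% confidence limits were obtained from quantal data by the Litchfield-Wilcoxon method.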

[10] = system: Mus musculus; assay: Dose causing a neurological deficit in 50% of mice following p.o. administration.; assay type: functional; method in brief: as §1
[11] = system: Mus musculus; assay: as §4; assay type: functional; method in brief: as §5
[12] = system: Rattus norvegicus; assay: Compound was evaluated for anticonvulsant activity by maximal electroshock assay(MES) in rat after po administration.; assay type: functional
Method in brief: (§7)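 Male Simonsen Sprague-Dawley-derived rats, 80-110 g, groups of 8-10, dosed with compound or aqueous vehicle; pretreatment 15 min after ip or 30 min after oral dosing. Transcorneal electroshock, 150 mA, 60 Hz, 0.2 s, given after the wire test. ED50 with 95% confidence limits from quantal data by Litchfield-Wilcoxon.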

[13] = system: Mus musculus; assay: Compound was evaluated for anticonvulsant activity by maximal electroshock assay(MES) in mice after ip administration; 8-19; assay type: functional; method in brief: as §2
[14] = system: Rattus norvegicus; assay: Dose of compound causing a neurological deficit in 50% of rat after ip administration.; assay type: functional
Method in brief: (§8)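 Rats (Simonsen Sprague-Dawley-derived, 80-110 g, groups of 8-10) placed on a suspended 16-gauge, 65-cm copper wire just before electroshock. Deficit scored as inability to remain for 8 s. Pretreatment was 15 min ip or 30 min oral. Quantal data analysed by Litchfield-Wilcoxon to give ND50 with 95% limits.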

[15] = system: Mus musculus; assay: Protective index defined as ND50 (p.o.) divided by MES ED50(op); assay type: functional; method in brief: as §3
[16] = system: Rattus norvegicus; assay: Compound was evaluated for anticonvulsant activity by maximal electroshock assay(MES) in rat after ip administration; 2.9-19; assay type: functional
[17] = system: Mus musculus; assay: Compound was evaluated for anticonvulsant activity by maximal electroshock assay(MES) in mice after po administration; 60-147; assay type: functional; method in brief: as §6
[18] = system: Mus musculus; assay: Compound was evaluated for anticonvulsant activity by maximal electroshock assay(MES) in mice after po administration; 23-40; assay type: functional; method in brief: as §6
[19] = system: Mus musculus; assay: Dose of compound causing a neurological deficit in 50% of mice after ip administration; 35-49; assay type: functional; method in brief: as §1
[20] = system: Rattus norvegicus; assay: Dose of compound causing a neurological deficit in 50% of rat after po administration.; assay type: functional; method in brief: as §8
[21] = system: Rattus norvegicus; assay: Compound was evaluated for anticonvulsant activity by maximal electroshock assay(MES) in rat after po administration; 7.3-20; assay type: functional; method in brief: as §7
[22] = system: Rattus norvegicus; assay: Dose of compound causing a neurological deficit in 50% of rat after ip administration; 31-78; assay type: functional; method in brief: as §8
[23] = system: Mus musculus; assay: Dose of compound causing a neurological deficit in 50% of mice after po administration; 79-196; assay type: functional; method in brief: as §1
[24] = system: Rattus norvegicus; assay: Compound was evaluated for anticonvulsant activity by maximal electroshock assay(MES) in rat after ip administration; […]; assay type: functional
[25] = system: Mus musculus; assay: Compound was evaluated for anticonvulsant activity by maximal electroshock assay(MES) in mice after ip administration; 8-13; assay type: functional; method in brief: as §2
[26] = system: Rattus norvegicus; assay: Compound was evaluated for anticonvulsant activity by maximal electroshock assay(MES) in rat after po administration; 11-42; assay type: functional; method in brief: as §7
[27] = system: Mus musculus; assay: Dose of compound causing a neurological deficit in 50% of mice after ip administration; 13-115; assay type: functional; method in brief: as §1
[28] = system: Rattus norvegicus; assay: Compound was evaluated for anticonvulsant activity by maximal electroshock assay(MES) in rat after ip administration; 5.3-12; assay type: functional; method in brief: as §7
[29] = system: Rattus norvegicus; assay: Dose of compound causing a neurological deficit in 50% of rat after ip administration; 26-92; assay type: functional; method in brief: as §8
[30] = system: Mus musculus; assay: Compound was evaluated for anticonvulsant activity by maximal electroshock assay(MES) in mice after po administration; 16-32; assay type: functional; method in brief: as §6
[31] = system: Mus musculus; assay: Dose of compound causing a neurological deficit in 50% of mice after ip administration; assay type: functional; method in brief: as §1
[32] = system: Mus musculus; assay: Compound was evaluated for anticonvulsant activity by maximal electroshock assay(MES) in mice after po administration; 68-149; assay type: functional; method in brief: as §6
[33] = system: Mus musculus; assay: Anticonvulsant activity in mouse maximal electroshock assay following i.p. administration.; assay type: functional; conditions: ip; method in brief: as §2

For `CCC(=O)OC(Cn1ccnc1)c1ccc2ccccc2c1.Cl` (stereo unspecified), the ND50 [1] was 83 mg/kg, the ED50 [2] was 23 mg/kg and the PI [3] was 3.6.

For `Cl.Clc1ccc(OC(Cn2ccnc2)c2ccc3ccccc3c2)cc1` (stereo unspecified), the ND50 [4] was 82 mg/kg, the ED50 [5] was 46 mg/kg and the PI [3] was 1.8.

Work on `COc1ccc2cc(C(=O)Cn3ccnc3)ccc2c1.Cl` yielded an ND50 [6] greater than 100 mg/kg, an ED50 [7] of 31 mg/kg and an LD50 [8] greater than 100 mg/kg. The ED50 [9] was greater than 100 mg/kg, the PI [3] was greater than 3.3 and the ND50 [10] was greater than 100 mg/kg.

For `Br.CCc1ccc2cc(C(=O)Cn3ccnc3)ccc2c1`, the LD50 [11] was greater than 100 mg/kg, the ED50 [12] was greater than 30 mg/kg and the ED50 [13] was 12 mg/kg. For the same compound, the ND50 [14] was greater than 100 mg/kg, the ND50 [6] was greater than 100 mg/kg and the PI [15] was greater than 1.2. The ED50 [16] was 5.5 mg/kg, the PI [3] was greater than 8.1 and the ED50 [17] was 84 mg/kg. It also gave an ND50 [10] greater than 100 mg/kg.

Compound `COC(Cn1ccnc1)c1ccc2ccccc2c1.Cl` (stereo unspecified) has an ED50 [18] of 28 mg/kg, an ND50 [19] of 42 mg/kg and an ND50 [20] greater than 100 mg/kg. The PI [15] was 3.9, the ED50 [21] was 13 mg/kg and the ND50 [22] was 46 mg/kg. The ND50 [23] was 110 mg/kg, the ED50 [24] was 3.8 mg/kg and the PI [3] was 4.2. It also gave an ED50 [25] of 10 mg/kg.

For `Cl.c1ccc2c(C3(Cn4ccnc4)OCCO3)cccc2c1`, the ND50 [20] was roughly 200 mg/kg, the ED50 [26] was 22 mg/kg and the PI [15] was >4.3 and ~9. For the same compound, the ND50 [27] was 28 mg/kg, the ED50 [28] was 7.8 mg/kg and the ND50 [29] was 44 mg/kg. It also gave an ED50 [30] of 23 mg/kg and an ND50 [10] greater than 100 mg/kg.

Work on `CCc1ccc2cc(C3(Cn4ccnc4)OCCO3)ccc2c1.Cl` yielded a PI [15] greater than 2, a PI [3] greater than 4 and an ND50 [31] greater than 100 mg/kg. For the same compound, the ED50 [32] was 100 mg/kg, the ED50 [33] was 25 mg/kg and the ND50 [10] was greater than 200 mg/kg.
